ChEMBL document CHEMBL1828503, “Design, synthesis and docking studies of quinoline-oxazolidinone hybrid molecules and their antitubercular properties” (2011)
Values after ≈ are worked out from the molar mass of the structure shown.

Tests used:
Format in all cases: functional
[1] = test system: Mycolicibacterium smegmatis; assay: Antimicrobial activity against Mycobacterium smegmatis ATCC 19420 after 7 days by resazurin assay; settings: ATCC 19420, 168 h
In short: (§1)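 Resazurin microplate assay. Culture added to fresh medium in 96-well plates. Compound stocks 2 mg/mL in DMF. DMF-only controls, with rifampicin and isoniazid as references. Incubated 7 days at 37 °C, then 0.01% resazurin in water added. Blue-to-pink change read after 1 h at 37 °C. MIC taken as the lowest concentration preventing the colour change.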

[2] = test system: Mycobacterium tuberculosis; assay: Antimicrobial activity against Mycobacterium tuberculosis H37Rv ATCC 27294 assessed as growth inhibition after 7 days by resazurin assay
[3] = test system: Mycolicibacterium fortuitum; assay: Antimicrobial activity against Mycobacterium fortuitum ATCC 19542 after 7 days by resazurin assay; settings: ATCC 19542, 168 h; in short: as §1
Staphylococcus aureus = assay: Antimicrobial activity against Staphylococcus aureus ATCC 25923 after 18 to 48 hrs by serial dilution method
Streptococcus pyogenes = assay: Antimicrobial activity against Streptococcus pyogenes clinical isolate after 18 to 48 hrs by serial dilution method
Klebsiella pneumoniae = assay: Antimicrobial activity against Klebsiella pneumoniae clinical isolate after 18 to 48 hrs by serial dilution method
[4] = test system: Mycobacterium tuberculosis; assay: Antimicrobial activity against Mycobacterium tuberculosis H37Rv ATCC 27294 after 7 days by resazurin assay; settings: H37Rv ATCC 27294, 168 h
In short: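 M. tuberculosis H37Rv ATCC 27294 culture diluted into fresh medium in 96-well microtitre plates. Compounds were taken from 2 mg/mL stocks in DMF, with DMF-only control tubes and rifampicin and isoniazid as references. Plates were incubated 37 °C for 7 days, then 0.01% aqueous resazurin was added and read after 1 h at 37 °C. MIC is the lowest concentration preventing the blue-to-pink change.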

Escherichia coli = assay: Antimicrobial activity against Escherichia coli ATCC 25922 after 18 to 48 hrs by serial dilution method
Pseudomonas aeruginosa = assay: Antimicrobial activity against Pseudomonas aeruginosa ATCC 27853 after 18 to 48 hrs by serial dilution method

SMILES	MIC [1] [µg/mL]	growth inhibition (GI) [2] [%]	MIC [3] [µg/mL]	MIC (Staphylococcus aureus) [µg/mL]	MIC (Streptococcus pyogenes) [µg/mL]	MIC (Klebsiella pneumoniae) [µg/mL]	MIC [4] [µg/mL]	MIC (Escherichia coli) [µg/mL]	MIC (Pseudomonas aeruginosa) [µg/mL]
COc1ccc2nc(C)cc(NC(=O)CN3CC(CN4CCN(C)CC4)OC3=O)c2c1 (centres undefined)	10 (≈ 23.4 µM)	90	10 (≈ 23.4 µM)	0.8 (≈ 1.87 µM)	0.4 (≈ 0.936 µM)	0.1 (≈ 0.234 µM)	1 (≈ 2.34 µM)	0.4 (≈ 0.936 µM)	1.6 (≈ 3.74 µM)
CCN1CCN(CC2CN(CC(=O)Nc3cc(C)nc4ccc(OC)cc34)C(=O)O2)CC1 (centres undefined)	100 (≈ 226 µM)	85	100 (≈ 226 µM)	0.8 (≈ 1.81 µM)	0.2 (≈ 0.453 µM)	1.6 (≈ 3.62 µM)	10 (≈ 22.6 µM)	1.6 (≈ 3.62 µM)	0.8 (≈ 1.81 µM)
COc1ccc2nc(C)cc(NC(=O)CN3CC(CN4CCN(C(C)=O)CC4)OC3=O)c2c1 (centres undefined)	100 (≈ 220 µM)	80	100 (≈ 220 µM)	0.8 (≈ 1.76 µM)	0.8 (≈ 1.76 µM)	1.6 (≈ 3.51 µM)	5 (≈ 11 µM)	1.6 (≈ 3.51 µM)	1.6 (≈ 3.51 µM)
COc1ccc2nc(C)cc(NC(=O)CN3CC(CN4CCN(C(C)C)CC4)OC3=O)c2c1 (centres undefined)	100 (≈ 220 µM)	85	100 (≈ 220 µM)	1.6 (≈ 3.51 µM)	1.6 (≈ 3.51 µM)	3.12 (≈ 6.86 µM)	5 (≈ 11 µM)	0.8 (≈ 1.76 µM)	0.8 (≈ 1.76 µM)
COc1ccc2nc(C)cc(NC(=O)CN3CC(CN4CCN(C(C)(C)C)CC4)OC3=O)c2c1 (centres undefined)	100 (≈ 213 µM)	0	100 (≈ 213 µM)	1.6 (≈ 3.41 µM)	0.8 (≈ 1.7 µM)	1.6 (≈ 3.41 µM)	100 (≈ 213 µM)	1.6 (≈ 3.41 µM)	0.8 (≈ 1.7 µM)
COc1ccc2nc(C)cc(NC(=O)CN3CC(CN4CCOCC4)OC3=O)c2c1 (centres undefined)	10 (≈ 24.1 µM)	95	10 (≈ 24.1 µM)	0.8 (≈ 1.93 µM)	0.2 (≈ 0.483 µM)	0.1 (≈ 0.241 µM)	1 (≈ 2.41 µM)	0.1 (≈ 0.241 µM)	0.4 (≈ 0.965 µM)
COc1ccc2nc(C)cc(NC(=O)CN3CC(CNC4CC4)OC3=O)c2c1 (centres undefined)	100 (≈ 260 µM)	90	100 (≈ 260 µM)	1.6 (≈ 4.16 µM)	3.12 (≈ 8.13 µM)	> 12.5	10 (≈ 26 µM)	> 12.5	1.6 (≈ 4.16 µM)
COc1ccc2nc(C)cc(NC(=O)CN3CC(CN4CCCC4)OC3=O)c2c1 (centres undefined)	100 (≈ 251 µM)	0	100 (≈ 251 µM)	6.25 (≈ 15.7 µM)	3.12 (≈ 7.84 µM)	> 12.5	100 (≈ 251 µM)	> 12.5	1.6 (≈ 4.02 µM)
COc1ccc2nc(C)cc(NC(=O)CN3CC(CN4CCCCC4)OC3=O)c2c1 (centres undefined)	100 (≈ 242 µM)	0	100 (≈ 242 µM)	3.12 (≈ 7.58 µM)	6.25 (≈ 15.2 µM)	> 12.5	100 (≈ 242 µM)	> 12.5	3.12 (≈ 7.58 µM)
COc1ccc2nc(C)cc(NC(=O)CN3CC(CNCC4CCCCC4)OC3=O)c2c1 (centres undefined)	100 (≈ 227 µM)	0	100 (≈ 227 µM)	6.25 (≈ 14.2 µM)	1.6 (≈ 3.63 µM)	6.25 (≈ 14.2 µM)	100 (≈ 227 µM)	6.25 (≈ 14.2 µM)	> 12.5
COc1ccc2nc(C)cc(NC(=O)CN3CC(CN4CCC(C)CC4)OC3=O)c2c1 (centres undefined)	100 (≈ 234 µM)	0	100 (≈ 234 µM)	> 12.5	6.25 (≈ 14.7 µM)	6.25 (≈ 14.7 µM)	100 (≈ 234 µM)	6.25 (≈ 14.7 µM)	> 12.5
COc1ccc2nc(C)cc(NC(=O)CN3CC(CNC4CCCC4)OC3=O)c2c1 (centres undefined)	100 (≈ 242 µM)	0	100 (≈ 242 µM)	> 12.5	6.25 (≈ 15.2 µM)	6.25 (≈ 15.2 µM)	100 (≈ 242 µM)	> 12.5	> 12.5
O=C(O)c1cn(C2CC2)c2cc(N3CCNCC3)c(F)cc2c1=O [CIPROFLOXACIN]	–	–	–	1 (≈ 3.02 µM)	–	–	–	0.025 (≈ 0.0754 µM)	0.4 (≈ 1.21 µM)
NNC(=O)c1ccncc1 [ISONIAZID]	50 (≈ 365 µM)	>95	12.5 (≈ 91.1 µM)	–	–	–	0.7 (≈ 5.1 µM)	–	–
CO[C@H]1/C=C/O[C@@]2(C)Oc3c(C)c(O)c4c(O)c(c(/C=N/N5CCN(C)CC5)c(O)c4c3C2=O)NC(=O)/C(C)=C\C=C\[C@H](C)[C@H](O)[C@@H](C)[C@@H](O)[C@@H](C)[C@H](OC(C)=O)[C@@H]1C [RIFAMPIN]	1.5 (≈ 1.82 µM)	>95	1.5 (≈ 1.82 µM)	–	–	–	0.5 (≈ 0.608 µM)	–	–
